Measured values from ChEMBL document CHEMBL1128500, “Diamine and triamine analogs and derivatives as inhibitors of deoxyhypusine synthase: synthesis and biological activity” (J Med Chem, 1995).

What was measured:
Deoxyhypusine synthase = biological target: T1, Deoxyhypusine synthase (Rattus norvegicus, UniProt Q6AY53); assay: In vitro IC50 value by measuring the inhibition of deoxyhypusine synthase.
T1 sequence (Q6AY53 whole entry): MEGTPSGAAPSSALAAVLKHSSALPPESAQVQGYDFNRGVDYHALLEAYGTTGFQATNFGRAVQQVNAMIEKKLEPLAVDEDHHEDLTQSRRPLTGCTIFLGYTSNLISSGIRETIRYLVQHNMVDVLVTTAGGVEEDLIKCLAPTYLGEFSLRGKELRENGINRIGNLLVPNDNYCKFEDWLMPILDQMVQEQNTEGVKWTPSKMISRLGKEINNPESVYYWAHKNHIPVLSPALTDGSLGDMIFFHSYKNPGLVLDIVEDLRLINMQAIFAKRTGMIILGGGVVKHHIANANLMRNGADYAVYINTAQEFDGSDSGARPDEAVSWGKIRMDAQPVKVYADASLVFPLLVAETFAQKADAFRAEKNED

[1] = biological target: T2, Deoxyhypusine synthase (Homo sapiens) (UniProt P49366); assay: Effect on Hypusine formation in CHO cells at concentration 3 uM.; type: functional, cell-based; conditions: Cricetulus griseus
T2 sequence (whole entry): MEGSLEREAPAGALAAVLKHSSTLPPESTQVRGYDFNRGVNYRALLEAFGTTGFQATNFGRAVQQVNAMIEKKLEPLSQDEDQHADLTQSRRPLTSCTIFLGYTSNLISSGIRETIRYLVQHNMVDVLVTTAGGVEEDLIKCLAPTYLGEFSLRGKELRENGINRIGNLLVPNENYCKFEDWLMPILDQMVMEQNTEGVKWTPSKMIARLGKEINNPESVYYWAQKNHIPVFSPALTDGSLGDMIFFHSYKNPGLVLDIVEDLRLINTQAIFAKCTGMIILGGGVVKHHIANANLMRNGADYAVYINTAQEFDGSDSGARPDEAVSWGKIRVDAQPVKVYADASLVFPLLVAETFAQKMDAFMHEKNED

[2] = biological target: T2, Deoxyhypusine synthase (Homo sapiens); assay: Effect on Hypusine formation in CHO cells at concentration 10 uM.; type: functional, cell-based; conditions: Cricetulus griseus
[3] = biological target: T2, Deoxyhypusine synthase (Homo sapiens); assay: Effect on protein synthesis in CHO cells at concentration 3 uM.; conditions: Cricetulus griseus
CHO [4] = assay: Effect on spermidine uptake in CHO cells at concentration 10 uM.; type: functional
In short: (§1)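 Spermidine uptake in CHO cells: total cellular radioactivity after 18 h growth with 5 μCi/mL [3H]spermidine in presence of compound, reported as percentage of untreated-cell value.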

[5] = biological target: T2, Deoxyhypusine synthase (Homo sapiens); assay: Effect on protein synthesis in CHO cells at concentration 10 uM.; conditions: Cricetulus griseus
CHO [6] = assay: Effect on hypusine synthesis in CHO cells at concentration 10 uM.; type: functional, Cricetulus griseus
CHO [7] = assay: Effect on spermidine uptake in CHO cells at concentration 3 uM.; type: functional, Cricetulus griseus; in short: as §1
CHO [8] = assay: Growth inhibition was measured against CHO cell line; - indicates >100 uM; type: functional, cell-based; conditions: Cricetulus griseus
In short: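 CHO cells grown with compound for 72 h; cellular protein measured by bicinchoninic acid method as crude growth estimate (control protein rose ~16-fold over 72 h). Symbol gives compound range halving protein versus control: ++++ <0.5, +++ 0.5-1, ++ >1-10, + >10-100, - >100 μM.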

SMILES | IC50 (Deoxyhypusine synthase) [µM] | Control [1] [%] | Control [2] [%] | Control [3] [%] | Control (CHO [4]) [%] | Control [5] [%] | also measured
NCCCCCN=C(N)N | 29 |  |  |  |  |  | 
N=C(N)SCCCCCCCSC(=N)N | > 1000 |  |  |  |  |  | 
N=C(N)NCCCCNCCCCNC(=N)N | 3.2 | 100 | 100 | 100 | 85 | 100 | 
N=C(N)SCCCCCCSC(=N)N | 780 |  |  |  |  |  | 
N=C(N)SCCCCCSC(=N)N | > 1000 |  |  |  |  |  | 
N=C(N)NCCCOCCCNC(=N)N | 8 | 100 | 100 | 100 | 100 |  | Control (CHO [6]): 100%
NCCCCNCCCCN=C(N)N | 0.16 | 7 | 3 | 88 | 28 | 93 | Control (CHO [7]): 64%
NCCCOCCCN=C(N)N |  | 76 | 20 | 98 | 95 | 92 | 
N=C(N)CCCCCCCCC(=N)N | > 1000 |  |  |  |  |  | 
N=C(N)NCCCCCCCNC(=N)N | 3.4 |  |  |  |  |  | 
N#CCCNCCCCCCCNC(=N)N | 96 |  |  |  |  |  | 
N=C(N)NCCCCCCCCNCCCCCCCCN | 13 |  |  |  |  |  | 
NCCCCCCCCNCCCCCCCCN=C(N)N |  | 36 | 27 | 20 | 80 | 22 | 
NCCCCCCCNCCCCCCCN | 63 |  |  |  |  |  | 
N=C(N)NCCCCCCNCCCCCCN | 74 |  |  |  |  |  | 
NCCCCCNCCCCCN=C(N)N | 100 |  | 92 | 80 | 74 | 65 | 
NCCCCNCCCCN | 556 |  |  |  |  |  | Growth inhibition (CHO [8]): Not toxic
N=C(N)NCCCCCCCNCCCCCCCN | 0.3 |  |  |  |  |  | 
NCCCCCNCCCCCN | > 1000 |  |  |  |  |  | 

SMILES | IC50 (Deoxyhypusine synthase) [µM] | Control [1] [%] | Control [2] [%] | Control [3] [%] | Control (CHO [4]) [%] | Control [5] [%] | also measured
N=C(N)NCCCCCCCNCCCCCCCNC(=N)N | 0.08 | 90 | 74 | 88 | 95 | 67 | 
CCNCCCCCCCN | 275 |  |  |  |  |  | Growth inhibition (CHO [8]): Not toxic
N=C(N)NCCCCN [AGMATINE] | 156 |  |  |  |  |  | 
N=C(N)SCCCCCCCCSC(=N)N | > 1000 |  |  |  |  |  | 
N=C(N)CCCCCC(=N)N | > 1000 |  |  |  |  |  | 
N=C(N)NCCCCCCCCNCCCCCCCCNC(=N)N [IMINOCTADIENE] | 3.5 | 100 | 100 | 100 | 95 | 84 | 
N=C(N)NCCCCCCCCN | 0.55 |  |  |  |  |  | 
NCCCSCCCN | 83 | 100 | 93 | 86 | 100 | 81 | 
N=C(N)NCCCNCCCN | 1.2 |  |  |  |  |  | 
N=C(N)CCCCCCCCCCC(=N)N | > 1000 |  |  |  |  |  | 
NCCCCSCCCN | 235 |  |  |  |  |  | 
NCCCCCCNCCCCCCN=C(N)N |  | 61 | 48 | 45 | 80 | 35 | 
N=C(N)SCCCCSC(=N)N | > 1000 |  |  |  |  |  | 
N=C(N)NCCCSCCCNC(=N)N | 21 | 100 | 74 | 100 | 81 | 60 | 
NCCCCCCNCCCCCCN | > 1000 |  |  |  |  |  | 
N=C(N)NCCCCCCCCNC(=N)N | 16.1 |  |  |  |  |  | 
N=C(N)CCCCCCCCCC(=N)N | > 1000 |  |  |  |  |  | 
N=C(N)NCCCCSCCCNC(=N)N | 48 |  |  |  |  |  | 
NCCCNOCCCN | 385 |  |  |  |  |  | 

SMILES | IC50 (Deoxyhypusine synthase) [µM] | Control [1] [%] | Control [2] [%] | Control [3] [%] | Control (CHO [4]) [%] | Control [5] [%] | also measured
N=C(N)NCCCOCCCN | 0.7 |  |  |  |  |  | 
NCCCNCCCN [NORSPERMIDINE] | 41 |  |  |  |  |  | 
N=C(N)CCCCCCCC(=N)N | 120 |  |  |  |  |  | 
NCCCCCCCNCCCCCCCN=C(N)N |  | 34 | 22 | 24 | 65 | 20 | 
N=C(N)NCCCCCCNC(=N)N | 112 |  |  |  |  |  | 
NCCCOCCCN | 13 | 100 | 100 | 100 | 100 | 85 | 
N=C(N)NCCCCCNCCCCCNC(=N)N | 38 | 100 | 100 | 100 | 95 | 100 | 
CCNCCCCCCCN=C(N)N |  | 76 | 36 | 34 | 95 | 28 | 
N=C(N)NCCCCCCNCCCCCCNC(=N)N | 40 | 96 | 100 | 93 | 95 | 87 | 
NCCCNCCCN=C(N)N |  | 50 | 23 | 77 | 34 | 75 | Control (CHO [7]): 76%
N=C(N)NCCCCCCN | 132 |  |  |  |  |  | 
CCNCCCCCCCNC(=N)N | 9 |  |  |  |  |  | 
NCCCCCCCCNCCCCCCCCN | 116 |  |  |  |  |  | 
N=C(N)NCCCCCCCN | 0.03 | 0 |  | 62 |  | 50 | Control (CHO [7]): 100%
NCCCSCCCN=C(N)N | 1.9 | 50 | 24 | 40 | 100 | 25 | 
N=C(N)CCCCCCC(=N)N | > 1000 |  |  |  |  |  | 
[H]/N=C(/N)NCCCCCNC(=N)N | 6.8 |  |  |  |  |  | 
N=C(N)NCCCNCCCNC(=N)N | 182 | 98 | 100 | 80 | 95 |  | Growth inhibition (CHO [8]): Not toxic
NC(N)=NCCCCN=C(N)N [ARCAINE] | 179 |  |  |  |  |  | 
